In brackets after ≈: the same amount, converted by molar mass. Activity calls are given as the source filed them. No cut-off for these calls is given here.
Assays:
Mycobacterium marinum [1] = assay: Antimycobacterial activity against Mycobacterium marinum ATCC BAA-535 infected in Zebra fish model assessed as reduction in bacterial load at 5 mg/kg, po administered for 7 days measured after 14 days by MPN assay; assay type: functional
How it was run: (§1)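 Adult zebra fish infected with M. marinum ATCC BAA-535 (grown at 30 °C in Middlebrook 7H9 broth). Oral treatment began 7 days post infection and ran for 7 days. Fish were then sacrificed and homogenised in 7H9 broth. Homogenate was serially diluted to 10^-6, plated in 48-well plates and incubated at 30 °C. Bacterial count was by MPN.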

[2] = test system: Mycobacterium tuberculosis; assay: Antimycobacterial activity against nutrient starved Mycobacterium tuberculosis H37Rv assessed as reduction in bacterial load for 7 days measured after 28 days by microplate reader analysis; assay type: functional
How it was run: (§2)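 H37Rv grown in 7H9/OADC, pelleted, washed twice and resuspended in PBS. It was starved in sealed bottles at 37 °C for 6 weeks. Cultures were exposed to drug at 10 µg/ml for 7 days at 37 °C. Ten-fold dilutions to 10^-6 in 7H9/OADC were plated in triplicate and incubated 28 days at 37 °C without agitation. Wells with visible growth were scored and MPN calculated.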

Pantothenate synthetase = biological target: T1, Pantothenate synthetase (Mycobacterium tuberculosis, UniProt P9WIL5); assay: Inhibition of Mycobacterium tuberculosis pantothenate synthetase using pantoic acid as substrate and beta-alanine as reactant assessed as NAD+ formation by spectrophotmetry in presence of NADH
T1 sequence (P9WIL5 whole entry): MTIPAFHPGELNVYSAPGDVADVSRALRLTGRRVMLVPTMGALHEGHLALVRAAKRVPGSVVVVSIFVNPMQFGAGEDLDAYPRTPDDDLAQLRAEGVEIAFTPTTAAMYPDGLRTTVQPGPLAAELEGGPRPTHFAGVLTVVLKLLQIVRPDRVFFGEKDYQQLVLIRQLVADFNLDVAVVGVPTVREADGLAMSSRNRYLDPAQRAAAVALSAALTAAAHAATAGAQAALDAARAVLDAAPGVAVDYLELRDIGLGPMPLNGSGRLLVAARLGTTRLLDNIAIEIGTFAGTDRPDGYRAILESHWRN
How it was run: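 Recombinant MTB PS (panC, Rv3602c) expressed in E. coli BL21(DE3). Coupled assay in 100 mM HEPES pH 7.8: 0.4 mM NADH, 5 mM pantoic acid, 5 mM β-alanine, 10 mM ATP, 10 mM MgCl2, 1 mM phosphoenolpyruvate, with myokinase, pyruvate kinase and lactate dehydrogenase. Compounds were tested from 25 µM downward. Reaction was started with PS; NADH depletion was read at 340 nm at 37 °C, background-corrected.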

[3] = Cytotoxicity against mouse RAW264.7 cells assessed as inhibition of cell viability at 50 uM after 72 hrs by MTT assay; assay type: cell-based; settings: read-out: INH
How it was run: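 RAW 264.7 mouse macrophages were exposed to compound at 50 µM for 72 h. Viability was read as MTT conversion to formazan.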

[4] = test system: Mycobacterium tuberculosis; assay: Antimycobacterial activity against Mycobacterium tuberculosis H37Rv ATCC 27294 after 7 days by microplate Alamar blue assay; assay type: functional; settings: H37Rv ATCC 27294, 168 h
How it was run: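 MABA against M. tuberculosis H37Rv. Inoculum came from LJ medium, resuspended in 7H9-S (7H9, 0.1% casitone, 0.5% glycerol, OADC), adjusted to McFarland No. 1 and diluted 1:20. Two-fold dilutions spanned 50 to 0.78 µg/mL, in duplicate. Plates ran 7 days at 37 °C, then alamar blue was added overnight. MIC was the lowest concentration preventing the blue-to-pink change.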

[5] = test system: Mycobacterium tuberculosis; assay: Antimycobacterial activity against nutrient starved Mycobacterium tuberculosis H37Rv assessed as reduction in bacterial load at 10 ug/ml incubated for 7 days measured after 28 days by microplate reader analysis; assay type: functional; how it was run: as §2
Mycobacterium marinum [6] = assay: Antimycobacterial activity against Mycobacterium marinum ATCC BAA-535 infected in Zebra fish model assessed as reduction in bacterial load at 10 mg/kg, po administered for 7 days measured after 14 days by MPN assay; assay type: functional; how it was run: as §1

SMILES	Activity (Mycobacterium marinum [1])	MIC [2]	IC50 (Pantothenate synthetase)	cytotoxicity at 72 h, 50 µM [3]	MIC [4]	Activity [5]	Activity (Mycobacterium marinum [6])
COc1c(N2C[C@@H]3CCCN[C@@H]3C2)c(F)cc2c(=O)c(C(=O)O)cn(C3CC3)c12 [MOXIFLOXACIN]	2.9 deltalog10CFU/ml	0.78 µg/mL (≈ 1.94 µM)					
Cc1nc2sc3ccccc3n2c1C(=O)NNC(=O)c1cccc2ccccc12			1390 nM	32%	15.6 µM (≈ 6.25 µg/mL)		
COc1cc(/C=N/NC(=O)c2c(C)nc3sc4ccccc4n23)cc(OC)c1OC			2070 nM	16.2%	29.4 µM (≈ 12.5 µg/mL)		
Cc1nc2sccn2c1C(=O)NC1CCCCC1			2000 nM	32.1%	11.8 µM (≈ 3.12 µg/mL)		
CO[C@H]1/C=C/O[C@@]2(C)Oc3c(C)c(O)c4c(O)c(c(/C=N/N5CCN(C)CC5)c(O)c4c3C2=O)NC(=O)/C(C)=C\C=C\[C@H](C)[C@H](O)[C@@H](C)[C@@H](O)[C@@H](C)[C@H](OC(C)=O)[C@@H]1C [RIFAMPIN]	1.9 deltalog10CFU/ml	0.1 µg/mL (≈ 0.122 µM)				2.1 deltalog10CFU/ml	
Cc1nc2sccn2c1C(=O)Nc1ccc(Br)cc1			690 nM	32.3%	2.32 µM (≈ 0.78 µg/mL)	2 deltalog10CFU/ml	
CCOc1ccc(NC(=O)c2c(C)nc3sc4ccccc4n23)cc1			2100 nM	52.7%	42 µM (≈ 14.7 µg/mL)		
Cc1nc2sccn2c1C(=O)NNC(=O)c1ccccc1			5310 nM	10.3%	40.1 µM (≈ 12 µg/mL)		
Cc1nc2sccn2c1C(=O)N/N=C/c1ccc(N(C)C)cc1			2500 nM	6.75%	38.2 µM (≈ 12.5 µg/mL)		
Cc1nc2sc3ccccc3n2c1C(=O)NNC(=O)C1CCCCC1			2910 nM	45.4%	17.5 µM (≈ 6.25 µg/mL)		
Cc1nc2sc3ccccc3n2c1C(=O)NCc1ccccc1			840 nM	6.62%	19.4 µM (≈ 6.25 µg/mL)		
Cc1ccc(C(=O)NNC(=O)c2c(C)nc3sc4ccccc4n23)cc1			5830 nM	53%	17.1 µM (≈ 6.25 µg/mL)		
Cc1nc2sccn2c1C(=O)N/N=C/c1ccc(C(F)(F)F)cc1			670 nM	12.8%	17.7 µM (≈ 6.25 µg/mL)		
CC1(C)S[C@@H]2[C@H](NC(=O)[C@H](N)c3ccc(O)cc3)C(=O)N2[C@H]1C(=O)O							inactive
Cc1nc2sc3ccccc3n2c1C(=O)N/N=C/c1ccc(N(C)C)cc1			1460 nM	12.1%	4.13 µM (≈ 1.56 µg/mL)		
CC[C@@H](CO)NCCN[C@@H](CC)CO [ETHAMBUTOL]			> 25000 nM		7.64 µM (≈ 1.56 µg/mL)		
Cc1nc2sc3ccccc3n2c1C(=O)NNC(=O)c1ccc(Oc2ccccc2)cc1			530 nM	10.4%	3.53 µM (≈ 1.56 µg/mL)		1.5 deltalog10CFU/ml
Cc1nc2sc3ccccc3n2c1C(=O)N/N=C/c1ccc(Br)cc1			1020 nM	10.1%	15.1 µM (≈ 6.25 µg/mL)		

SMILES	Activity (Mycobacterium marinum [1])	MIC [2]	IC50 (Pantothenate synthetase)	cytotoxicity at 72 h, 50 µM [3]	MIC [4]	Activity [5]	Activity (Mycobacterium marinum [6])
Cc1nc2sc3ccccc3n2c1C(=O)N/N=C/c1ccc(C(F)(F)F)cc1			5310 nM	16.1%	16.5 µM (≈ 6.65 µg/mL)		
Cc1nc2sc3ccccc3n2c1C(=O)NC1CCCCC1			1020 nM	13.4%	19.9 µM (≈ 6.25 µg/mL)		
COc1ccc(NC(=O)c2c(C)nc3sccn23)cc1			5830 nM	58.7%	20.7 µM (≈ 5.96 µg/mL)		
Cc1nc2sc3ccccc3n2c1C(=O)Nc1ccccc1			1030 nM	33.2%	40.7 µM (≈ 12.5 µg/mL)		
Cc1nc2sc3ccccc3n2c1C(=O)Nc1ccc(Br)cc1			520 nM	20.9%	16.2 µM (≈ 6.25 µg/mL)		
Cc1nc2sccn2c1C(=O)NNC(=O)C1CCCCC1			5380 nM	31.2%	20.4 µM (≈ 6.25 µg/mL)		
COc1cc(/C=N/NC(=O)c2c(C)nc3sccn23)cc(OC)c1OC			5610 nM	1.17%	33.4 µM (≈ 12.5 µg/mL)		
Cc1nc2sccn2c1C(=O)NCc1ccccc1			1060 nM	12.7%	11.5 µM (≈ 3.13 µg/mL)		
Cc1nc2sccn2c1C(=O)Nc1ccccc1			740 nM	14.1%	12.1 µM (≈ 3.12 µg/mL)		
NNC(=O)c1ccncc1 [ISONIAZID]		0.05 µg/mL (≈ 0.365 µM)	> 25000 nM		0.72 µM (≈ 0.0987 µg/mL)	1.1 deltalog10CFU/ml	1.8 deltalog10CFU/ml
Cc1nc2sc3ccccc3n2c1C(=O)NNC(=O)c1ccccc1			1100 nM	29.7%	35.7 µM (≈ 12.5 µg/mL)		
Cc1nc2sccn2c1C(=O)N/N=C/c1ccccc1			580 nM	23.1%	23.2 µM (≈ 6.6 µg/mL)		
Cc1ccc(C(=O)NNC(=O)c2c(C)nc3sccn23)cc1			4990 nM	39.2%	5.96 µM (≈ 1.87 µg/mL)	2.1 deltalog10CFU/ml	
Cc1nc2sccn2c1C(=O)NNC(=O)c1ccc(Oc2ccccc2)cc1			1230 nM	2.98%	7.96 µM (≈ 3.12 µg/mL)		
Cc1nc2sccn2c1C(=O)NNC(=O)c1cccc2ccccc12			640 nM	27.5%	17.8 µM (≈ 6.25 µg/mL)		
Cc1nc2sc3ccccc3n2c1C(=O)N/N=C/c1ccccc1			2150 nM	34.6%	9.35 µM (≈ 3.13 µg/mL)		
Cc1nc2sccn2c1C(=O)N/N=C/c1ccc(Br)cc1			1200 nM	22.2%	34.4 µM (≈ 12.5 µg/mL)		

— ChEMBL document CHEMBL3763117, “Design, synthesis and biological evaluation of imidazo[2,1-b]thiazole and benzo[d]imidazo[2,1-b]thiazole derivatives as Mycobacterium tuberculosis pantothenate synthetase inhibitors” (Bioorg Med Chem, 2016)
